Here are results for 24 compounds from ChEMBL document CHEMBL1126609, “5-HT3 receptor antagonists. 2. 4-Hydroxy-3-quinolinecarboxylic acid derivatives” (J Med Chem, 1993).

Assay [1] has as its target T1, Serotonin 3 (5-HT3) receptor (Rattus norvegicus, UniProt P35563+Q9JJ16).
T1 sequence (P35563 whole entry): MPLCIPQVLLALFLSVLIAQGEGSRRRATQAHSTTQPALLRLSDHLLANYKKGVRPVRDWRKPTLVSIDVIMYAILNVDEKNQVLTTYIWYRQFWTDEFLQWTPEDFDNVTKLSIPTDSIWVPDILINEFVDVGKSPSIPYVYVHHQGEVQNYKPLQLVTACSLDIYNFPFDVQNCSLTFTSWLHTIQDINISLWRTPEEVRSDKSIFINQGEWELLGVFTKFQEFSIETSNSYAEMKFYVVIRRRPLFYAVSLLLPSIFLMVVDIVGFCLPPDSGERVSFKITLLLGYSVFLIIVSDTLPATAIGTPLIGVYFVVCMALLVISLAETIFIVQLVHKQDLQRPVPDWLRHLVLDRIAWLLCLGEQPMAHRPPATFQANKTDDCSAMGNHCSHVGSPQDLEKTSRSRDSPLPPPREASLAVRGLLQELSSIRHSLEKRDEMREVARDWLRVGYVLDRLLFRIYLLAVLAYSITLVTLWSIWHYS
T1 sequence (Q9JJ16 whole entry): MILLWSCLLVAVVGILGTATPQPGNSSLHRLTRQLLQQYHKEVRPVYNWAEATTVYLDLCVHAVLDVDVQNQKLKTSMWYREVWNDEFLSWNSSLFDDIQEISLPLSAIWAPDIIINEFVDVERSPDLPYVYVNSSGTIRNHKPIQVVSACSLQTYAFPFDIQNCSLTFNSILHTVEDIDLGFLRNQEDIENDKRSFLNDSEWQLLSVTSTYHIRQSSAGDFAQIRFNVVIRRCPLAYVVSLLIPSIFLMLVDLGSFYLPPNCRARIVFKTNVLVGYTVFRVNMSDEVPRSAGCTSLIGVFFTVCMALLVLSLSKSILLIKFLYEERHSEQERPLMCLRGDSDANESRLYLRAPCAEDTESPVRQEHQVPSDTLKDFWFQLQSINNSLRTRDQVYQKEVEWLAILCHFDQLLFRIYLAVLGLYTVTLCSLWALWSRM
Kind of assay: Binding affinity against radioligand [3H]quipazine labeled 5-hydroxytryptamine 3 receptor sites in neuroblastoma-glioma (NG108-15) cells.

The subject of assay [2] is Canis familiaris. Description: Mean percentage reduction due to cisplatin-induced emetic episodes in dog after an intravenous administration of 0.01 mg/kg of drug. The class given is functional, Canis lupus familiaris. Put shortly: (§1)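 Adult male fasted beagles (9–15 kg) received drug 30 min (iv) or 60 min (po) before cisplatin 3 mg/kg iv, dissolved by sonication in saline. Dogs were then observed 6 h, with emesis defined as productive regurgitation. Episode counts and latency were compared with controls (n = 7), using 2–4 dogs per dose. Dogs that never vomited were assigned 360 min latency.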

Assay [3] has as its system Canis familiaris. Description: Mean percentage reduction due to cisplatin-induced emetic episodes in dog after an intravenous administration of 0.03 mg/kg of drug. Format: functional, Canis lupus familiaris. Put shortly: as §1
Assay [4] has as its system Canis familiaris. Kind of assay: Mean percentage reduction due to cisplatin-induced emetic episodes in dog after an intravenous administration of 0.1 mg/kg of drug. Format: functional, Canis lupus familiaris. Summed up: (§2)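 Adult male fasted beagle dogs (9-15 kg) received test drug iv 30 min before cisplatin (3 mg/kg, iv, in saline) and were monitored for 6 h. Episodes were counted as productive regurgitation of stomach contents. Percent reduction is versus the control group (n = 7); n = 2-4 dogs per dose.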

The test system of assay [5] is Canis familiaris. Description: Mean percentage reduction due to cisplatin-induced emetic episodes in dog after an intravenous administration of 0.3 mg/kg of drug. Format: functional, Canis lupus familiaris. Summed up:
as §2

In assay [6] the test system is Canis familiaris. Kind of assay: Mean percentage reduction due to cisplatin-induced emetic episodes in dog after an peroral administration of 0.1 mg/kg of drug. The class given is functional, Canis lupus familiaris. To be noted: route oral. Summed up:
as §1

In assay [7] the test system is Canis familiaris. Kind of assay: Mean percentage increase emetic latency in dog after an intravenous administration of 0.01 mg/kg of drug. Format: functional, Canis lupus familiaris. Summed up:
as §1

Assay [8] relates to Canis familiaris. Kind of assay: Mean percentage increase emetic latency in dog after an intravenous administration of 0.03 mg/kg of drug. Format: functional, Canis lupus familiaris. Summed up:
as §1

In assay [9] the test system is Canis familiaris. Kind of assay: Mean percentage increase emetic latency in dog after an intravenous administration of 0.1 mg/kg of drug. The class given is functional, Canis lupus familiaris. Put shortly:
(§3)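 Adult male fasted beagle dogs (9-15 kg), fed on the day of the experiment; test drug given iv 30 min before cisplatin (3 mg/kg, iv, dissolved by sonication in saline). Dogs were monitored for 6 h. Emesis was defined as productive regurgitation of stomach contents.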

For assay [10], the system named is Canis familiaris. Description: Mean percentage increase emetic latency in dog after an intravenous administration of 0.3 mg/kg of drug (when dogs did not vomit,360min). The class given is functional, Canis lupus familiaris. Summed up: as §1
For assay [11], the system named is Canis familiaris. Kind of assay: Mean percentage increase emetic latency in dog after an peroral administration of 0.1 mg/kg of drug. The class given is functional, Canis lupus familiaris. The note with it: route oral. Summed up: as §1
The subject of assay [12] is Canis familiaris. Description: Mean percentage increase emetic latency in dog after an peroral administration of 1.0 mg/kg of drug. The class given is functional, Canis lupus familiaris. The note with it: route oral. Put shortly: as §1
Assay [13] concerns Canis familiaris. Description: Mean percentage reduction due to cisplatin-induced emetic episodes in dog after an peroral administration of 1.0 mg/kg of drug. The class given is functional, Canis lupus familiaris. To be noted: route oral. Put shortly: as §1
For assay [14], the target named is Serotonin 3 (5-HT3) receptor (Rattus norvegicus) (UniProt P35563+Q9JJ16). Description: In vivo inhibitory concentration after 5 minutes against 5-hydroxytryptamine 3 receptor induced bradycardia [bezold-jarisch (B-J) reflex test] in rat by intravenous administration. The class given is functional, organism-based. Summed up:
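Compounds given iv. The 5-HT-induced bradycardia (Bezold–Jarisch reflex) was measured at 5 min. ED50 is the dose reducing the bradycardia by 50%, from four determinations.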

The test system of assay [15] is Canis familiaris. Description: Mean percentage increase emetic latency in dog after an intravenous administration of 0.3 mg/kg of drug. The class given is functional, Canis lupus familiaris. Put shortly:
as §3

The test system of assay [16] is Canis familiaris. Description: Mean percentage increase emetic latency in dog after an intravenous administration of 1 mg/kg of drug (when dogs did not vomit, 360 min). The class given is functional, Canis lupus familiaris. Put shortly:
as §3

Assay [17] relates to Canis familiaris. Description: Mean percentage reduction due to cisplatin-induced emetic episodes in dog after an intravenous administration of 1 mg/kg of drug. Format: functional, Canis lupus familiaris. Put shortly: as §2

By Ki is commonly meant a dissociation constant, usually derived from enzyme kinetics or from competition with a known ligand. Read a high Ki as weaker binding. The compound `CN1C2CCC1CC(NC(=O)c1cnc3ccccc3c1O)C2` (stereo in doubt; 6f) registered a Ki in [1] of 1.5 nM. Also, the Reduction was found to be 44% in the assay on Canis familiaris [2]; 54% in the assay on Canis familiaris [3]; 80% in the assay on Canis familiaris [4]; 100% in the assay on Canis familiaris [5]; 64% in the assay on Canis familiaris [6]. Besides, the Increase in the assay on Canis familiaris [7] was 14%; with Canis familiaris [8], 23%; with Canis familiaris [9], 116%; with Canis familiaris [10], over 284%; with Canis familiaris [11], 32%; in the assay on Canis familiaris [12], 142%. The Increase in the assay with Canis familiaris [13] stood at 88%.
`CCCCn1c(=O)c(C(=O)OC2CC3CCC(C2)N3C)c(O)c2ccccc21` (stereo not drawn) yielded an inhibition constant (Ki) in [1] of over 100 nM.
One may read the ED50 as the dose that gives a 50% effect, or the effect in half of the subjects. A high value points to a need for a large dose. In the case of `CN1C2CCCC1CC(NC(=O)c1nn(C)c3ccccc13)C2` (stereo not drawn), the ED50 in assay [14] was determined as 0.019 mg/kg.
Take `CN1C2CCCC1CC(NC(=O)c1cnc3ccccc3c1O)C2` (stereo not drawn): the Ki in assay [1] is 30 nM.
Take `Cc1nc2ccccc2c(O)c1C(=O)OC1CC2CCC(C1)N2C` (stereo not drawn): the Ki in assay [1] worked out at 58 nM.
As for `CN1C2CCC1CC(OC(=O)c1cnc3ccccc3c1O)C2` (stereo not drawn), in assay [14], the 50% effect level (ED50) was put at a dose of 0.0017 mg/kg. The compound further gave an inhibition constant (Ki) in assay [1] of 6.1 nM.
Compound `O=C(NC1CCN2CCCC1C2)c1cnc2ccccc2c1O` (stereo not drawn) gave a Ki in [1] of 18 nM.
In assay [14], `CCCCn1c(=O)c(C(=O)NC2CC3CCC(C2)N3C)c(O)c2cccnc21` (stereo not drawn) returned an ED50 of over 0.1 mg/kg. In addition, affinity in [1] was put at a Ki of 6.4 nM.
`Cc1ccc2c(O)c(C(=O)OC3CC4CCC(C3)N4C)cnc2n1` (stereo not drawn): the inhibition constant Ki in assay [1] was over 100 nM.
In assay [1], `CN1C2CCC1CC(NC(=O)c1cnc3ccccc3c1O)C2` (stereo in doubt; 6h) had a Ki of 100 nM.
On the same count and under the same terms, next, `CN1C2CCC1CC(NC(=O)c1cnc3ccccc3c1Cl)C2` (stereo not drawn): 85 nM; `CN1C2CCC1CC(NC(=O)c1cnc3ccccc3c1N)C2` (stereo not drawn): over 100 nM.
In assay [14], `CCCCn1c(=O)c(C(=O)NC2CC3CCC(C2)N3C)c(O)c2ccccc21` (stereo not drawn) showed an ED50 of 0.29 mg/kg. The compound also gave an inhibition constant (Ki) in assay [1] of 0.48 nM.
The corresponding values for `CN1C2CCC1CC(NC(=O)c1c(O)c3ccccc3n(-c3ccccc3)c1=O)C2` (stereo not drawn) are 0.073 mg/kg and 1.4 nM.
In the same order, the values of `CN1C2CCC1CC(OC(=O)c1cnc3ccccc3c1)C2` (stereo not drawn) are 0.37 mg/kg and 66.9 nM.
In the case of `CN1C2CCC1CC(NC(=O)c1c(O)c3cccnc3n(-c3ccccc3)c1=O)C2` (stereo not drawn), the Ki in assay [1] came to 14 nM.
In assay [1], `CN1C2CCC1CC(NC(=O)c1c(O)c3ccccc3[nH]c1=O)C2` (stereo not drawn) returned an inhibition constant (Ki) of 7.6 nM.
As to `Cc1nc2ccccc2c(O)c1C(=O)NC1CC2CCC(C1)N2C` (stereo not drawn), the 50% effective dose (ED50) in assay [14] came out at 0.015 mg/kg. In assay [1], this compound returned a Ki of 7.2 nM.
With `CN1C2CCC1CC(NC(=O)c1c(O)nc3ccccc3c1O)C2` (stereo not drawn), the ED50 in [14] was 0.22 mg/kg.
In [1], `CN1C2CCC1CC(NC(=O)c1cnc3ccccc3c1)C2` (stereo not drawn) returned an inhibition constant Ki of over 100 nM.
Take `Cc1nccn1CC1CCc2c(c3ccccc3n2C)C1=O` (stereo not drawn) [ONDANSETRON]: in [14], the ED50 is 0.021 mg/kg. Moreover, the Reduction with Canis familiaris [4] is 18%; with Canis familiaris [5], 61%; in the assay with Canis familiaris [17] it was 100%. Also, the results for the Increase in the assay on Canis familiaris [15], with Canis familiaris [16] and in the assay on Canis familiaris [9] were 115%, over 284% and 33%, respectively.
`Cc1ccc2c(O)c(C(=O)NC3CC4CCC(C3)N4C)cnc2n1` (stereo not drawn) had a Ki in assay [1] of over 100 nM.
Same read-out and setting: for `CN1C2CCC1CC(OC(=O)c1c(O)c3cccnc3n(-c3ccccc3)c1=O)C2` (stereo not drawn) the value was over 100 nM; for `CCCCn1c(=O)c(C(=O)OC2CC3CCC(C2)N3C)c(O)c2cccnc21` (stereo not drawn), over 100 nM.
